Source: ChEMBL document CHEMBL1143453 (Bioorg Med Chem Lett, 2005)

Experiments:
[1] = molecular target: T1, Alpha-2A adrenergic receptor (Homo sapiens, UniProt P08913); assay: (§1) Binding affinity towards human alpha-2A adrenergic receptor expressed in Chinese Hamster ovary (CHO) cells; assay type: functional, cell-based
T1 sequence (P08913 whole entry): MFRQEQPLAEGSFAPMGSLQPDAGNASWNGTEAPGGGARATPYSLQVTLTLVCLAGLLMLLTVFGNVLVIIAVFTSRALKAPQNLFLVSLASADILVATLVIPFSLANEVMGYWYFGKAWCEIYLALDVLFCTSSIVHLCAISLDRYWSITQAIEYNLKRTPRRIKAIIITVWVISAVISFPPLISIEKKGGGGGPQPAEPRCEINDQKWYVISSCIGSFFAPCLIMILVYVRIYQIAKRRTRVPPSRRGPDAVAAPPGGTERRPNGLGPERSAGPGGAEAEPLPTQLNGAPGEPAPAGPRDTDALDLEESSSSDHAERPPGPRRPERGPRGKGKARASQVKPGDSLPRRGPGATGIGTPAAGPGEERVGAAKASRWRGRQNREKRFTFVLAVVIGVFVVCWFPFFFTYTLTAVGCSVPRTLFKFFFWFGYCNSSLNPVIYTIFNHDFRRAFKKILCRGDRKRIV

[2] = molecular target: T2, Alpha-1A adrenergic receptor (Homo sapiens, UniProt P35348); assay: Binding affinity towards alpha-1A adrenergic receptor expressed in human embryonic kidney (HEK293) cells; assay type: cell-based
T2 sequence (P35348 whole entry): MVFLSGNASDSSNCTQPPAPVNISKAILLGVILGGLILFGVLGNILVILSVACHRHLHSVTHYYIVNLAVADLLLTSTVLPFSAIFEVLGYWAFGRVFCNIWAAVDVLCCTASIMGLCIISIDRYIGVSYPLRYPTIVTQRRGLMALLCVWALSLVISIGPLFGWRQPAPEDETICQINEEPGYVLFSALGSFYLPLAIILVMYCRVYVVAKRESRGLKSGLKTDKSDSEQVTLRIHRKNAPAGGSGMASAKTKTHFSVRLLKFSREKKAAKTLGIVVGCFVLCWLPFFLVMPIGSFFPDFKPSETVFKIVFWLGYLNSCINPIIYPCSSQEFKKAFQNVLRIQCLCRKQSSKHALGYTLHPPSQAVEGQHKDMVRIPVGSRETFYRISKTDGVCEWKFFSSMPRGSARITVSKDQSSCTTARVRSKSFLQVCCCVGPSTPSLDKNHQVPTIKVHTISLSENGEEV

[3] = molecular target: T3, Alpha-1D adrenergic receptor (Rattus norvegicus) (UniProt P23944); assay: Potency against alpha-1D adrenergic receptor is determined by phenylephrine-induced contractions in rat; assay type: functional
T3 sequence (whole entry): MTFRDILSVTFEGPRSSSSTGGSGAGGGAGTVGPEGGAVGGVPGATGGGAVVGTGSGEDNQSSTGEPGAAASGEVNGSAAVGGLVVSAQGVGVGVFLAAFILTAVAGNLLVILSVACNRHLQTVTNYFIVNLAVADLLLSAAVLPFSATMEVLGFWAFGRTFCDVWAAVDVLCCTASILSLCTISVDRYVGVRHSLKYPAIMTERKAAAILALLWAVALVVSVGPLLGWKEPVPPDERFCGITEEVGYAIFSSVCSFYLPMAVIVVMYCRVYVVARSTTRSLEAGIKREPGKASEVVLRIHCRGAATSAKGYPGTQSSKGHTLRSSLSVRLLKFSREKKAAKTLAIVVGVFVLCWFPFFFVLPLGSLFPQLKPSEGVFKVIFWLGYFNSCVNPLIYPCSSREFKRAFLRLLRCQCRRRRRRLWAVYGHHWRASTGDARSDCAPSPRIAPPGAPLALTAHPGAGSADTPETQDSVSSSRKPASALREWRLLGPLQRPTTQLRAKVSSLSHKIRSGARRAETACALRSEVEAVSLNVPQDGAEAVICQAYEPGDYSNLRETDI
Procedure, shortened: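 Isolated rat aorta contracted with phenylephrine, with cumulative concentration–response curves run with and without antagonist. KB = antagonist concentration/(dose ratio − 1) by Schild, where dose ratio is the phenylephrine EC50 with antagonist over EC50 without. Means with 95% confidence limits, N = 4–6 experiments.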

[4] = molecular target: T4, Alpha-2B adrenergic receptor (Homo sapiens, UniProt P18089); assay: Binding affinity towards human alpha-2B adrenergic receptor expressed in Chinese Hamster ovary (CHO) cells; assay type: cell-based
T4 sequence (P18089 whole entry): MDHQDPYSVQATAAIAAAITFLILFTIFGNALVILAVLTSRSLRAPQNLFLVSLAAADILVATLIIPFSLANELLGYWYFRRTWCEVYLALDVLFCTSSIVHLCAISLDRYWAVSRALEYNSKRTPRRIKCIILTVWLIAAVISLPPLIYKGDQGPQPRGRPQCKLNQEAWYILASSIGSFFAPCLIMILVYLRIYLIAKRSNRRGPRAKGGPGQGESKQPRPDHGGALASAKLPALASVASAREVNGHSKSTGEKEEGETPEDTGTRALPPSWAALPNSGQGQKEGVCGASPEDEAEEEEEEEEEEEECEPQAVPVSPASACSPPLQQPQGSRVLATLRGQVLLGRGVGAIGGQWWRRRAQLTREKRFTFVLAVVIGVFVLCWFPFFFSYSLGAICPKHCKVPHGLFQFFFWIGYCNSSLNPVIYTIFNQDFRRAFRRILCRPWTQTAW

[5] = molecular target: T5, Alpha-1B adrenergic receptor (Homo sapiens, UniProt P35368); assay: Binding affinity towards human alpha-1B adrenergic receptor expressed in human embryonic kidney (HEK293) cells
T5 sequence (P35368 whole entry): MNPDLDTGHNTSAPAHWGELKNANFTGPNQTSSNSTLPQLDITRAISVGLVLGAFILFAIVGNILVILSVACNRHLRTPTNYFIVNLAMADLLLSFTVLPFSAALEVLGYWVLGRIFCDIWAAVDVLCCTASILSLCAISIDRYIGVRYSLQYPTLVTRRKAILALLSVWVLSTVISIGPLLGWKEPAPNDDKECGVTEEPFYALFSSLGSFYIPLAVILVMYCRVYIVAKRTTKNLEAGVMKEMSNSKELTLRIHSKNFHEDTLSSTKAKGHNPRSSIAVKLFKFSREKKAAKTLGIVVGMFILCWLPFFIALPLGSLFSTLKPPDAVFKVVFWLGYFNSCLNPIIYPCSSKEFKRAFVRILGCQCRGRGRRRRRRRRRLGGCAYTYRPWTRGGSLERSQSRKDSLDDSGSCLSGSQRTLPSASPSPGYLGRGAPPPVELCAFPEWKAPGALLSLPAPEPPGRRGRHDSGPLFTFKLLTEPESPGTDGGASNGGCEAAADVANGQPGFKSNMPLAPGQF

[6] = molecular target: T6, Alpha-1D adrenergic receptor (Homo sapiens, UniProt P25100); assay: Binding affinity towards human alpha-1D adrenergic receptor expressed in human embryonic kidney (HEK293) cells
T6 sequence (P25100 whole entry): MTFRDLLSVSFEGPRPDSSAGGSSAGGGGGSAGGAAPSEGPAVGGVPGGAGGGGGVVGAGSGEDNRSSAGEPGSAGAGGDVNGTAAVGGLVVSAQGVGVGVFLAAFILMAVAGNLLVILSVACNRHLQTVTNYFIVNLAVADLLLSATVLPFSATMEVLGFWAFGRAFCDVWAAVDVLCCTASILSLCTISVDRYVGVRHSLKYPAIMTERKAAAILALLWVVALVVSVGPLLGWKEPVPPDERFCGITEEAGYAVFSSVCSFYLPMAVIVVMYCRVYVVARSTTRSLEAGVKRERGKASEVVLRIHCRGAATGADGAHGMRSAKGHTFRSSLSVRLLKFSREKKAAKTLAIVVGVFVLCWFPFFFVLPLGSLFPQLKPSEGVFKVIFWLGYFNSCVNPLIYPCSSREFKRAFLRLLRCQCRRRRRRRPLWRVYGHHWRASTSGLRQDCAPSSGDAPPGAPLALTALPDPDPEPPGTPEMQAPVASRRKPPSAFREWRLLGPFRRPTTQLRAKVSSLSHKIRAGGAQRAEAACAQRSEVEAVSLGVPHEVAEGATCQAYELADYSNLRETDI

[7] = molecular target: T1, Alpha-2A adrenergic receptor; assay: as §1; assay type: cell-based
[8] = molecular target: T7, Alpha-2C adrenergic receptor (Homo sapiens, UniProt P18825); assay: Binding affinity towards human alpha-2C adrenergic receptor expressed in Chinese Hamster ovary (CHO) cells; assay type: cell-based
T7 sequence (P18825 whole entry): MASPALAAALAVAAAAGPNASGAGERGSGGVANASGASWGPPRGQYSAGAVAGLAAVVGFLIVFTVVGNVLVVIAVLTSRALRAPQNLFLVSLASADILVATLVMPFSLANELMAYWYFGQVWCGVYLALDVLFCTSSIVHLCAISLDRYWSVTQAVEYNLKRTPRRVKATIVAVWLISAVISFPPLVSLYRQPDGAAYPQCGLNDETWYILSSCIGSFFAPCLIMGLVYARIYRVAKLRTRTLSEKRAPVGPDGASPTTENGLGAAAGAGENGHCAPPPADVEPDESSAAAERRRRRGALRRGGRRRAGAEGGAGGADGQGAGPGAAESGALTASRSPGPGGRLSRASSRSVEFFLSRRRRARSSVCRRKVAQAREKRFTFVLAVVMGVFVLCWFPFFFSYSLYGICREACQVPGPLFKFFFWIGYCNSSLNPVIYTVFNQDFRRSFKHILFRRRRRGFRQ

Ki [1] | Ki [2] | Kb [3] | Ki [4] | Ki [5] | Ki [6] | Ki [7] | Ki [8] | SMILES
24600 nM | 5740 nM | > 30000 nM |  |  |  |  |  | COc1cccc(N(NC2=NCCO2)c2ccc(C)cc2)c1
 | 26.8 nM | 2.9 nM | 18 nM | 843 nM | 49.7 nM | 23.8 nM | 12.8 nM | Cc1ccc(N(NC2=NCCN2)c2cccc(O)c2)cc1
 | 5620 nM | 13000 nM |  |  |  | 18600 nM |  | Cc1ccc(N(NC2=NCCO2)c2cccc(O)c2)cc1
 | 19.9 nM | 7.4 nM | 7.3 nM | 103 nM | 17.5 nM | 6.3 nM | 3.8 nM | COc1cccc(N(NC2=NCCN2)c2ccc(C)cc2)c1
